Results on one molecule are retold here after ChEMBL document CHEMBL4616681, “Discovery of 3-Pyridyl Isoindolin-1-one Derivatives as Potent, Selective, and Orally Active Aldosterone Synthase (CYP11B2) Inhibitors” (J Med Chem, 2020).

Data set [1] has as its system Cynomolgus monkey. Description: In vivo inhibition of CYP11B1 in cynomolgus monkey assessed as reduction in ACTH-induced cortisol at 0.01 to 1 mg/kg, po preincubated for 1 hr followed by ACTH challenge and measured after 60 mins by LC/MS-MS analysis. It counts as ADME, organism-based, Macaca fascicularis. The gist of the method:
(§1)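 Cynomolgus monkeys preselected as Synacthen responders (at least 2-fold rise in aldosterone, cortisol and corticosterone). Two animals per group. Oral vehicle or compound at 0.01–10 mg/kg in hydroxyethylcellulose/polysorbate 80/paraben suspension (2 mL/kg) at T=0, then 14.5 µg/kg Synacthen i.m. at 1 hr. EDTA blood drawn from -5 min to 24 h. Plasma steroids measured by LC/MS-MS; data shown 60 min after challenge.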

Data set [2] concerns Cynomolgus monkey. In words: In vivo inhibition of CYP11B1 in cynomolgus monkey assessed as reduction in ACTH-induced 11-deoxycortisol at 0.01 to 10 mg/kg, po preincubated for 1 hr followed by ACTH challenge and measured after 60 mins by LC/MS-MS analysis. It counts as ADME, organism-based, Macaca fascicularis. The gist of the method: as §1
The test system of data set [3] is Cynomolgus monkey. Description: In vivo inhibition of CYP11B2 in cynomolgus monkey assessed as reduction in ACTH-induced corticosterone at 0.01 to 10 mg/kg, po preincubated for 1 hr followed by ACTH challenge and measured after 60 mins by LC/MS-MS analysis. It counts as functional, organism-based. Particulars: Macaca fascicularis. The method, boiled down: as §1

The test system of data set [4] is Cynomolgus monkey. In words: In vivo inhibition of CYP11B2 in cynomolgus monkey assessed as reduction in ACTH-induced aldosterone at 0.01 to 10 mg/kg, po preincubated for 1 hr followed by ACTH challenge and measured after 60 mins by LC/MS-MS analysis. The conditions noted are these: Macaca fascicularis. It counts as functional, organism-based. The method, boiled down: as §1

In data set [5] the test system is Cynomolgus monkey. In words: In vivo inhibition of CYP11B1 in cynomolgus monkey assessed as reduction in ACTH-induced cortisol at 10 mg/kg, po preincubated for 1 hr followed by ACTH challenge and measured after 60 mins by LC/MS-MS analysis. It counts as ADME, organism-based, Macaca fascicularis. The method, boiled down:
as §1

Data set [6] deals with T1, Cytochrome P450 11B2, mitochondrial (Homo sapiens, UniProt P19099).
T1 sequence (P19099 whole entry): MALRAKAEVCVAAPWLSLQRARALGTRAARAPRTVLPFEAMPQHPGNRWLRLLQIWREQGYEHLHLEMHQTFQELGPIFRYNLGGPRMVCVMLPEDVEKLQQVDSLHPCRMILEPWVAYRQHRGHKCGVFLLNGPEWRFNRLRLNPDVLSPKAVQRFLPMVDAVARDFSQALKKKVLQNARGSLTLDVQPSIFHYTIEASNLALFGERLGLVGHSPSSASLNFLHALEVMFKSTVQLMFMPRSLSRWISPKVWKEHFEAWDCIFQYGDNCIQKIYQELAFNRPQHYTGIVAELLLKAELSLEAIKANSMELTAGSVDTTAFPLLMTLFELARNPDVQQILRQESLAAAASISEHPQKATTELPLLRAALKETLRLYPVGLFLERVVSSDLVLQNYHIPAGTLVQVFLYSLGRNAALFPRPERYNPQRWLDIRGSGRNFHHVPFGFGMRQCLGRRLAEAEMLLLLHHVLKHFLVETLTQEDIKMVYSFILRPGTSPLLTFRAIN
Description: Inhibition of human CYP11B2 expressed in human renal leiomyoblastoma cells harboring FDXR/FDX using 1-deoxycorticosterone as substrate by HTRF assay. The data set is classed as cell-based. The method, boiled down: (§2)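 Cells with endogenous FDXR/FDX and no detectable CYP11B activity, stably transfected (CMV promoter, neomycin selection, G-418 400 µg/mL) with CYP11B1 or CYP11B2 of the named species. Assayed in DMEM/F12 with 2.5% charcoal-treated FCS. Substrate 1 µM 11-deoxycorticosterone (B2) or 11-deoxycortisol (B1), 16 hr. Aldosterone or cortisol in supernatant measured by HTRF. IC50 from 4-parameter MMF fit; selectivity factor is the B1/B2 IC50 ratio.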

Data set [7] can be described thus: Selectivity ratio of IC50 for human CYP11B1 expressed in human renal leiomyoblastoma cells harboring FDXR/FDX to IC50 for human CYP11B2 expressed in human renal leiomyoblastoma cells harboring FDXR/FDX. It counts as cell-based. The gist of the method: as §2
A short description of data set [8]: Solubility of the compound in phosphate buffer at pH 6.5 shaken for 2 hrs followed by overnight incubation. It counts as physicochemical. The method, boiled down:
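Lyophilisation solubility assay run in duplicate from 10 mM DMSO stock. DMSO evaporated and residue redissolved in 0.05 M phosphate, pH 6.5. Stirred 1 hr, shaken 2 hr, left overnight, then filtered. Filtrate and a 1/10 dilution analysed by HPLC-UV against a four-point calibration.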

Data set [9] in a line: Inhibition of cynomolgus monkey CYP11B2 expressed in human G401 cells using 1-deoxycorticosterone as substrate by HTRF assay. Particulars: g-401. It counts as cell-based, Macaca fascicularis. The gist of the method:
as §2
For orientation: In TR-FRET formats the signal depends on donor and acceptor labels being close together.

A short description of data set [10]: Selectivity ratio of IC50 for cynomolgus monkey CYP11B1 expressed in human G401 cells to IC50 for cynomolgus monkey CYP11B2 expressed in human G401 cells. The data set is classed as cell-based. The method, boiled down: as §2
Data set [11] can be described thus: Intrinsic clearance in rat liver microsomes preincubated for 10 mins followed by NADPH regenerating system addition and measured up to 30 mins by LC/MS-MS analysis. The data set is classed as ADME, Microsome. The method, boiled down: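 Liver microsomes at 0.5 mg protein/mL in 100 mM potassium phosphate, pH 7.4. Compound preincubated 10 min at 37 °C. Intrinsic clearance scaled using the well-stirred liver model.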
For orientation: Microsomes from liver hold many membrane-bound enzymes, among them those of drug oxidation.

Data set [12] can be described thus: Plasma clearance in Wister-Han rat at 1 mg/kg, iv administered as single dose by LC/MS-MS analysis. The data set is classed as ADME, organism-based. Particulars: Wistar-Han. The gist of the method:
(§3)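 Male Wistar-Han rats, single dose. IV 1 mg/kg, compound at 0.5 mg/mL in NMP:saline 30/70 (v/v). Oral 3 mg/kg, 0.25 mg/mL in 2% Klucel with 0.1% Polysorbate 80. Three rats per time point. Heparinized blood taken at eight (iv) or seven (po) time points, plasma stored at -20 °C. Plasma levels by LC/MS-MS. Non-compartmental analysis.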

Data set [13] is described as follows: Oral bioavailability in Wister-Han rat at 3 mg/kg administered as single dose by LC/MS-MS analysis. The data set is classed as ADME, organism-based. Particulars: Wistar-Han, in vivo. The gist of the method: as §3
Data set [14] is described as follows: Protein binding in rat plasma assessed as unbound fraction at 1 uM by micro-equilibrium dialysis based LC-MS/MS analysis. The data set is classed as ADME, cell-free. The gist of the method: (§4)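 Equilibrium dialysis of pooled rat or cynomolgus plasma against Soerensen buffer pH 7.4, 12–14 kDa cut-off membrane. Compounds tested in cassettes of 2–5 at 1 μM initial total concentration, with diazepam as control. Dialysis 5 hr at 37 °C under 5% CO₂. Unbound percentage by LC/MS-MS.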
(In general: Equilibrium dialysis compares concentrations on both sides of a semipermeable membrane.)

Data set [15] can be described thus: Protein binding in cynomolgus monkey plasma assessed as unbound fraction at 1 uM by micro-equilibrium dialysis based LC-MS/MS analysis. The data set is classed as ADME, cell-free, Macaca fascicularis. The method, boiled down:
as §4

A short description of data set [16]: Intrinsic clearance in cynomolgus monkey hepatocytes. It counts as ADME, cell-based, Macaca fascicularis, Hepatocyte. The conditions noted are these: read-out: CLH.
Data set [17] in a line: Dose normalized AUC in cynomolgus monkey. The conditions noted are these: in vivo. It counts as ADME, Macaca fascicularis.
A short description of data set [18]: Oral bioavailability in cynomolgus monkey. It counts as ADME, organism-based, Macaca fascicularis. The conditions noted are these: in vivo.
For data set [19], the target named is T1, Cytochrome P450 11B2, mitochondrial. Description: Inhibition of CYP11B2 in H295R cell assessed as reduction in aldosterone by LC/MS-MS method.
For data set [20] the target is unchanged. Description: Inhibition of CYP11B2 in H295R cell assessed as reduction in 18-hyroxycorticosterone by LC/MS-MS method.

Molecules are shown by their SMILES. In brackets after ≈: the same amount, converted by molar mass. Activity calls are given as the source filed them. A value given as a limit tells only on which side of the number the result lay.

`CCS(=O)(=O)N1CC(Oc2cncc(N3C(=O)c4ccc(Cl)cc4C3(C)C)c2)C1`: the Activity entry in the data set with Cynomolgus monkey [1] was “Non-Toxic”; in the data set on Cynomolgus monkey [2], “Non-Toxic”; in the data set on Cynomolgus monkey [5], “Toxic”. In the data set with Cynomolgus monkey [3], the inhibition entry was “inactive”. Further, the inhibition entry with Cynomolgus monkey [4] is “Active”. Moreover, the IC50 (usually the point on the concentration scale where inhibition reaches its midpoint) in data set [6] is 4 nM; in data set [9], 2 nM; in data set [19], less than 1 nM; in data set [20], less than 1 nM. The Ratio IC50 in data set [7] was 162; in data set [10], 664. Besides, the concentration in solution in [8] (solubility at 2 h) was 78 µg/mL (≈ 179 µM). Further, in [11], the predicted hepatic clearance (CLH) is 5 mL/min/kg. Further, the clearance – broadly, the volume of plasma or blood freed of the substance per unit of time – in data set [12] amounted to 3.8 mL/min/kg. Moreover, the bioavailability (usually the share of a dose that reaches the circulation, judged against a reference dose that is usually intravenous) was 45% in data set [13] and 19% in [18]. In addition, the fraction unbound (in general, the share of the substance not bound to proteins or other matrix) at 1 µM in data set [14] was found to be 0.052; in data set [15], 0.138. The CLint scaled in data set [16] is 7.2 mL/min/kg. The AUC/dose in [17] amounted to 1085 kg·ng·h/mL/mg.
